# Runt-SMMHC FRET: blocks binding of human RUNX1 Runt domain to CBFb-SMMHC; inhibition, % at 20 µM; Cerulean-Runt/Venus-CBFb-SMMHC FRET ratio 530/480, 1 h; 0.74% of 220,000 active; Q01196+Q13951; AID 1434;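 active means mean inhibition across duplicate retests at 20 µM reaching about 50%, limit read from the data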;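 further: inhibitors lower the FRET ratio by blocking Runt binding to CBFb-SMMHC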
# Target sequence (Q01196 whole entry, looked up, the tested form may be a part): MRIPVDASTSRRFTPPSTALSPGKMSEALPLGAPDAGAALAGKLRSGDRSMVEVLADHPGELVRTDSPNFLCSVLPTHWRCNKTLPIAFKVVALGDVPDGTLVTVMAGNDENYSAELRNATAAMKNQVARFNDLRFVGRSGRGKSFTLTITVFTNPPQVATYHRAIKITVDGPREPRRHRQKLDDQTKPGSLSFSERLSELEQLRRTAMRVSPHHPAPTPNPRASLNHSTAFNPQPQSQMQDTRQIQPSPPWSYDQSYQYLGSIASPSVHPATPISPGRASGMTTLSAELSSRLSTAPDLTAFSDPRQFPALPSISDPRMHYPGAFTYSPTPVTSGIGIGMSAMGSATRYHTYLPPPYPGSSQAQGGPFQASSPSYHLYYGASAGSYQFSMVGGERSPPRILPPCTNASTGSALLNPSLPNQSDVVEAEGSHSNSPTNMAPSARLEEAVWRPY
# Target sequence (Q13951 whole entry, looked up, the tested form may be a part): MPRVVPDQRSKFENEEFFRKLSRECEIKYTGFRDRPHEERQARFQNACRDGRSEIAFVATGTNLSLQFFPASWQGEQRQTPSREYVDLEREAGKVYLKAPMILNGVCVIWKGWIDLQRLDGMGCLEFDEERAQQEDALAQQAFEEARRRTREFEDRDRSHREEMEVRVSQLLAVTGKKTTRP
# MEX-5 binding: C. elegans MEX-5 TCR-2 RNA binding activity; MEX-5/FITC-TCR2 RNA binding, fluorescence polarization; stronger effect = lower value; activity score (negative = inhibition of binding), % at 10 µM; 0.38% of 300,000 active;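 active means inhibition past about -25% in most replicates, and total fluorescence under double the plate's negative control median, limit read from the data; inconclusive means replicates evenly split on the limit, or fluorescence at least double controls; inactive means too little inhibition in most replicates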
# RanGTP-Impb inh: disruptors of Ran-importin-beta complex formation – biochemical, FRET, CFP-Ran, YFP-importin-beta, homogeneous, primary screen | cell-free CFP-Ran/YFP-importin-beta FRET ratio | inhibition, % (test concentration not listed) | 1.1% of 300,000 active;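 active means more than half of the replicate wells show a fall in the fluorescence ratio signal beyond about 16%, limit read from the data, passing the limit was not always enough; inconclusive means exactly half of the replicate wells pass the set limit; inactive means fewer than half of replicates pass the limit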
# LANA-H2B inh: blocks KSHV LANA binding to histone H2A/H2B. Q9QR71. cell-free LANA-H2A/H2B peptide, fluorescence polarization. inhibition, % (concentration not given with the values). 0.6% of 320,000 active; in the data active means inhibition mostly above about 10%, no sharp cut-off; inactive means mostly below about 6.7%
# EBV gp42 inh: EBV gp42 inhibition; Q1HVG2; Fluorescence polarization binding assay, mP read-out; inhibition, % (tested at 21.74 µM); 0.42% of 220,000 active; AID 1085; in the data active means inhibition above about 50%
# Runt-CBFb FRET: blocks binding of human RUNX1 Runt domain to CBFb | Q01196+Q13951 | Cerulean-Runt/Venus-CBFb FRET ratio 530/480, 1 h | inhibition, % at 20 µM | 0.46% of 220,000 active | AID 1496;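 active means inhibition over about 50% at 20 µM in the single-dose screen, limit read from the data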
#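 Assay system: Cerulean-Runt domain / Medium: Tris 50 mM pH 7.5, KCl, K2SO4, 0.01% BSA / Timing: protein complex preformed 1 h, compound exposure 1 h, room temperature, dark / Measured by: FRET, excitation 422 nm, emission at 530 and 480 nm / Evaluation: loss of energy transfer signal / Control set: 5 µM unlabeled CBFb as full-inhibition high control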
# A number is an active result; n = inactive; u = inconclusive; x = no result given; + = active, no number; ! = not confirmed by another sample. An excerpt weighted towards active compounds, which were near 2.4% of everything screened.
SMILES,Runt-SMMHC FRET,MEX-5 binding,RanGTP-Impb inh,LANA-H2B inh,EBV gp42 inh,Runt-CBFb FRET
CSC(=NC#N)N1CCN(C(=NC#N)SC)CC1,n,n,n,n,n,n
COc1cc([N+](=O)[O-])cc(/C=N/NC(=O)CC#N)c1O,n,-31.8,n,x,n,n
CN1CCC2(CC1)C1CN(C)CC=C1C(C#N)=C(N)C2(C#N)C#N (configuration not stated),75,u,43,n,76!,71!
Cc1ccc2cc(C=C(C#N)C#N)c(N3CCCCC3)nc2c1,n,n,n,n,117,n
COc1ccc(C(=O)c2ccccc2)c(O)c1,n,n,n,n,n,n
O=C(N/N=C/c1cccn1-c1cccc(C(=O)O)c1)Nc1ccccc1,n,n,n,n,n,n
Cn1cc(/C=N\O)nc2c(=O)n(-c3ccccc3)c(=O)nc1-2,94.6,n,33.5,n,n,83.5
O=C(c1ccsc1)N1CCCC(N2CCN(c3cccc(C(F)(F)F)c3)CC2)C1 (configuration not stated),x,n,n,n,x,x
CC1CCC(C(C)C)C(OC(=O)Cn2c(-c3ccccc3)[n+](C)c3ccccc32)C1 (configuration not stated),n,n,n,171.8,n,n
CC(C)c1ccc(N2C(=O)CC(NNC(=O)c3cccnc3)C2=O)cc1 (configuration not stated),n,n,n,n,n,n
O=c1[nH][nH]c2cc(=O)n(-c3cccc(C(F)(F)F)c3)nc12,n,-46,n,n,n,n
CC(=O)NCCc1nc2cc(NC(=O)COc3ccc(C)cc3)ccc2n1C,x,n,n,n,x,x
c1ccc(C2OC3c4cccc5cccc(c45)C3N2c2ccccc2)cc1 (configuration not stated),n,n,n,n,n,n
COc1ccc(C2C3=C(CC(C)(C)CC3=O)N(C)C3=C2C(=O)CC(C)(C)C3)cc1,86,n,137,n,n,n
COc1ccc(C(=O)Nc2sc(C)c(-c3ccccc3)c2C#N)cc1OC,n,n,79.4,n,n,n
CCn1c(CC(=O)Nc2ccccc2)nnc1SCC(=O)Nc1nnc(C)s1,x,n,n,n,x,x
N#Cc1c(N)sc2c1CCN(CCc1ccccc1)C2,88,n,46,n,n,105
CCCn1ncc(CN2CCN(Cc3ccsc3)C(CCO)C2)c1C (configuration not stated),n,n,u,n,n,n
Cc1nn(S(=O)(=O)c2ccccc2)c(C)c1S(=O)(=O)N1CCOCC1,x,x,n,n,x,x
Nc1c(C(=O)NCc2ccco2)c2nc3ccccc3nc2n1CCc1ccc(F)cc1,n,n,58.3,n,n,n
Cc1cc(C)cc(N2CC(C(=O)Nc3cc(C)on3)CC2=O)c1 (configuration not stated),x,n,n,n,x,x
O=C(Nc1ccc(Cl)c(Cl)c1)Nc1cc(C(=O)NC2CC2)ccc1Cl,n,n,n,17,n,n
COc1cc(NC(=O)COc2ccccc2)c(OC)cc1NC(C)=O,n,n,n,14.3,n,n
Cc1ccc2cc(/C=C(\C#N)C(N)=O)c(N3CCCCC3)nc2c1,n,u,n,n,n,n
COc1ccccc1C(=O)NCC(=O)OC(C)C(=O)N(C)C1CCCCC1 (configuration not stated),x,x,x,19,x,x
SMILES,Runt-SMMHC FRET,MEX-5 binding,RanGTP-Impb inh,LANA-H2B inh,EBV gp42 inh,Runt-CBFb FRET
Oc1[nH]c2ccccc2c1N=Nc1ccccc1F,n,u,n,n,n,n
Cc1c(C#N)c2ncnc(-c3ccccc3)c2n1-c1ccccc1,n,n,n,n,60,n
CCN(Cc1nc2cc(Cl)ccc2c(=O)[nH]1)C(=O)c1cccc(OCc2c(C)noc2C)c1,x,x,x,90.9,x,x
CC1CCCCC1NC(=O)/C(C#N)=C/c1ccc(OCC(N)=O)cc1 (configuration not stated),n,n,n,n,n,n
O=C1C=C(O)c2c(O)cc(O)c(O)c2C1=O,x,-99.7,u,n,x,x
O=S(=O)(/N=C(/Nc1ccccn1)c1ccc(Cl)cc1)c1ccc(Cl)cc1,n,n,n,n,n,n
Cc1cnc(C(=O)NNC(=O)c2ccc(Br)cc2)cn1,x,-41,n,n,x,x
Cc1c2c(n3c(nc4ccccc43)c1C#N)N(CCCN(C)C)CC2,90.8,n,n,n,n,100.2
COCCCn1c(C(=O)NC2CCCCC2C)cc2c(=O)n3cccc(C)c3nc21 (configuration not stated),x,n,n,n,x,x
N#CC(C#N)=Cc1ccc(-c2ccc(S(=O)(=O)N=C(N)N)cc2)o1,n,-37.9,n,n,n,n
CCOC(=O)C1=C(C)OC(N)=C(C#N)C1c1cccs1 (configuration not stated),n,n,n,n,n,n
O=C(O)C[C@H]1c2cc(C(F)(F)F)ccc2S(=O)(=O)N1C1CCCCC1,x,n,n,n,x,x
CCOC(=O)C1=C(CSc2nc(C)cc(C)c2C#N)OC(N)=C(C#N)C1c1ccccc1 (configuration not stated),n,n,u,n,n,n
CC1OC(OCC2OC(Oc3c(-c4ccc(O)cc4)oc4cc(O)cc(O)c4c3=O)C(O)C(O)C2O)C(O)C(O)C1O (configuration not stated),n,n,n,+,n,n
CCc1ccc2nc(N(CCN(C)C)C(=O)c3ccc4ncsc4c3)sc2c1,x,n,n,n,x,x
c1ccc(Oc2c3ccccc3nc3ccccc23)cc1,74.3,n,n,n,n,n
CNC(=S)N1C2CCCC1CC(NC(=O)c1ccc(F)cc1)C2 (configuration not stated),x,n,n,n,x,x
NS(=O)(=O)c1ccc(N=Nc2c(=O)[nH]n3c(=O)c4c([nH]c23)CCCC4)cc1,n,-83.5,n,n,n,n
CC(C)N=C1CC(C)(C)CC(=O)/C1=C(/O)CCCN1C(=O)c2ccccc2C1=O,n,n,n,n,n,n
O=C(CNC(=O)OCc1ccccc1)NC1CCCCCC1,n,n,n,17.3,n,n
COCCN1C=C2C(=O)C(C)(OC(=O)CCC(=O)OC)C(=O)C(Br)=C2C=C1c1ccc(OC)cc1 (configuration not stated),x,n,n,n,x,x
CCCN1C(=O)/C(=C/C=C2\N(CC)c3ccccc3C2(C)C)SC1=S,n,n,n,n,127.5,n
O=C(/C=C/c1ccc(O)c(O)c1)O[C@@H]1C[C@](O)(C(=O)O)C[C@@H](O)[C@H]1O,x,n,n,n,x,x
CCOC(=O)c1cc2sc(C)cc2n1C(C)C(=O)OCC (configuration not stated),n,n,n,n,n,n
CCNc1nc(SCC(=O)Nc2ccc(Cl)c(Cl)c2)nc(N2CCOCC2)n1,x,n,n,n,x,x
SMILES,Runt-SMMHC FRET,MEX-5 binding,RanGTP-Impb inh,LANA-H2B inh,EBV gp42 inh,Runt-CBFb FRET
CC(C)(C)c1cc(/C=N/NC(=O)Cc2nc3ccccc3[nH]2)cc(C(C)(C)C)c1O,n,n,39,n,n,n
COc1ccccc1C1C=C(c2ccc(Cl)cc2)Nc2nc(NS(C)(=O)=O)nn21 (configuration not stated),n,n,n,n,n,n
Cc1cccn2c(=O)c3cc(C(=O)NC4CCCC4)c(=N)n(CCc4ccccc4)c3nc12,x,-39,179,14,x,x
NC(=O)COC(=O)c1ccc(Cl)c(S(=O)(=O)N2CCN(c3ccc(F)cc3)CC2)c1,n,n,n,n,n,n
CC1=Nc2ccccc2/C1=C\c1nc(-c2ccccc2)oc1O,n,n,n,n,n,n
CCCCCCNc1c([N+](=O)[O-])c(=O)sc2ccccc12,n,n,147.2,n,n,n
CCCCNC(=O)c1cc2c(=O)n3cccc(C)c3nc2n(Cc2ccccc2)c1=N,62.5,n,188.4,n,n,n
